Assay results pooled from the literature.
Each line is one published result; the experiments were not run side by side.
Target: Serine/threonine-protein kinase Nek2 (NEK2, Homo sapiens, UniProt P51955)

| SMILES | read-out | action | technique | tested at | measurement | value |
| --- | --- | --- | --- | --- | --- | --- |
| COc1cc(Nc2cnc(C#N)c(O[C@H](C)CN(C)C)n2)ncc1-c1cnn(C)c1 | enzyme activity | inhibitor | radiometric | 1 µM | remaining activity | 58% |
| COc1cc(/C=C/C(=O)CC(=O)/C=C/c2ccc(O)c(OC)c2)ccc1O | enzyme activity | inhibitor | – | 1 µM | activity vs control | 99% |
| CC(C)(C)c1nc(-c2cccc(NS(=O)(=O)c3c(F)cccc3F)c2F)c(-c2ccnc(N)n2)s1 | enzyme activity | inhibitor | radiometric | 1 µM | remaining activity | 83% |
| Cc1cnc(NC2CCOCC2)nc1-n1cnc(C(=O)NC(CN)c2cc(F)cc(Cl)c2)c1 (stereo not drawn) | enzyme activity | inhibitor | radiometric | 1 µM | remaining activity | 36% |
| CS(=O)(=O)NCC[C@H](NC(=O)c1cncc2c1cnn2-c1ccc(F)cc1)c1ccnc(S(C)(=O)=O)c1 | cell-free assay | – | competition with immobilised ligand | 1 µM | remaining binding | 97% |
| Cn1c2c(Cl)c(Cl)ccc2c2cc(N)[nH]c(=O)c21 | thermal stability | – | DSF | 10 µM | ΔTm | 1.8 °C |
| CN1CC(Oc2cnc(C#N)cc2-c2ccn3nc(NC(=O)C4CC4)cc3c2)C1 | enzyme activity | inhibitor | – | 1 µM | inhibition | 5% |
| Nc1nc(NC2CCCCC2)sc1C(=O)c1ccccc1 | enzyme activity | inhibitor | – | 10 µM | remaining activity | 93% |
| CCN(CC)CCNC(=O)c1c(C)[nH]c(/C=C2\C(=O)Nc3ccc(F)cc32)c1C | enzyme activity | inhibitor | – | 10 µM | inhibition | 28% |
| CN(C)C1CCN(CC#Cc2nn(C3CCCC3)c3nc(NCc4ccccc4)ncc23)C1 (stereo not drawn) | enzyme activity | inhibitor | FRET | 1 µM | inhibition | 4% |
| FC(F)(F)Oc1cccc(-c2cnc3ccc(-c4ccncc4)nn23)c1 | enzyme activity | inhibitor | radiometric | 5 µM | activity vs control | 88% |
| COc1ccc2c(c1)O[C@H](c1ccc(OC)c(OC)c1)C[C@@H]2NC(=O)C1(c2ccc3c(c2)OC(F)(F)O3)CC1 | cell-free assay | – | competition with immobilised ligand | 1 µM | remaining binding | 100% |
| Oc1cccc(-c2nc(N3CCOCC3)c3oc4ncccc4c3n2)c1 | enzyme activity | inhibitor | – | 10 µM | remaining activity | 86% |
| O=C(NS(=O)(=O)c1ccc(NCC2CCOCC2)c([N+](=O)[O-])c1)c1ccc(N2CCN(Cc3ccc(C(F)(F)F)cc3-c3ccc(Cl)cc3)CC2)cc1Oc1cnc2[nH]ccc2c1 | cell-free assay | – | competition with immobilised ligand | 1 µM | remaining binding | 100% |
| CNCc1ccc(-c2cc(-c3nc(-c4ccc(S(=O)(=O)C(C)C)cc4)cnc3N)on2)cc1 | enzyme activity | inhibitor | – | 2 µM | inhibition | 2% |
| C=CC(=O)Nc1cc(Nc2nccc(Nc3cc(Cl)c(F)cc3C(C)(C)O)n2)c(OC)cc1N1CC[C@@H](N(C)C)C1 | enzyme activity | inhibitor | – | 1 µM | inhibition | 5% |
| CC1(C)NC(=O)c2[nH]c3c(Cl)c(Cl)ccc3c2C1C#N (stereo not drawn) | thermal stability | – | DSF | 10 µM | ΔTm | -0.8 °C |
| Nc1cnc(N2CCc3cc(S(=O)(=O)Nc4c(F)cc(Cl)cc4F)cc(N4CCCC4=O)c32)nc1 | cell-free assay | – | competition with immobilised ligand | 1 µM | remaining binding | 89% |
| Cc1ccc(NC(=O)c2ccc(C)c(C(F)(F)F)c2)cc1C#Cc1nn(C2CCC(O)CC2)c2ncnc(N)c12 (stereo not drawn) | cell-free assay | – | – | 10 µM | remaining signal | 117% |
| CN1CCC2(CC1)NC(=O)c1c(c3ccc(Cl)c(Cl)c3n1C)C2C#N (racemic) | thermal stability | – | DSF | 10 µM | ΔTm | 0.1 °C |

| SMILES | read-out | action | technique | tested at | measurement | value |
| --- | --- | --- | --- | --- | --- | --- |
| CCC(=N\O)/C(C)=C/c1ccc(F)cc1 | cell-free assay | – | competition with immobilised ligand | 1 µM | remaining binding | 100% |
| CNc1cccc2cc(C(=O)Nc3ccc(C(=O)O)cc3)c(=O)[nH]c12 | enzyme activity | inhibitor | – | 10 µM | inhibition | 3.2% |
| CSc1nc(C)c(-c2ccnc(Nc3ccc(N4CCOCC4)cc3)c2)[nH]1 | enzyme activity | inhibitor | – | 10 µM | inhibition | 20% |
| Cc1ccc(NC(=O)c2ccc(CN3CCN(C)CC3)cc2)cc1Nc1nc(-c2cccnc2)cs1 | cell-free assay | – | – | 0.5 µM | remaining signal | 96.7% |
| Cc1noc([C@H]2C[C@@H](c3ccc(C(F)(F)F)cc3)CN(C(=O)N3CCS(=O)(=O)C3)C2)n1 | cell-free assay | – | competition with immobilised ligand | 1 µM | remaining binding | 100% |
| COc1cc(Cl)c(C(=O)N[C@@H](CN[C@H]2CC[C@@H](N)CC2)Cc2ccc(C#N)cc2)cc1-c1ccc(CN[C@H](C)c2ccc(C)cc2)o1 | enzyme activity | inhibitor | – | 1 µM | remaining activity | 114% |
| CNC(=O)c1cc(Oc2ccc(NC(=O)Nc3ccc(Cl)c(C(F)(F)F)c3)cc2)ccn1 | enzyme activity | inhibitor | – | 0.3 µM | inhibition | -1% |
| FC(F)c1nc2ccccc2n1-c1nc(N2CCOCC2)nc(N2CCOCC2)n1 | enzyme activity | inhibitor | – | 10 µM | remaining activity | 106% |
| CCCOc1ccc(OC)c(F)c1C(=O)c1ccc(C(=O)N[C@@H]2CNC[C@H]2NC(=O)c2ccc3[nH]ncc3c2)cc1 | enzyme activity | inhibitor | – | 10 µM | remaining activity | 66% |
| O=C(Nc1cnn(-c2csc(C(=O)NC3COC3)c2)c1)Nc1c(F)cccc1Cl | enzyme activity | inhibitor | – | 5 µM | remaining activity | 96.2% |
| COc1cc2ncnc(Nc3ccc(Oc4ccccc4)cc3C)c2cc1OC | enzyme activity | inhibitor | – | 1 µM | inhibition | 1% |
| Cc1ccc(Nc2nccc(N(C)c3ccc4c(C)n(C)nc4c3)n2)cc1S(N)(=O)=O | enzyme activity | inhibitor | – | 10 µM | inhibition | 91% |
| COc1cc2ncnc(Nc3ccc(F)c(Cl)c3)c2cc1OCCCN1CCOCC1 | cell-free assay | – | – | 0.5 µM | remaining signal | 98.4% |
| CC/C(=N\NC(=O)NCc1cccc(O)c1)c1ccc(O)c(C)c1O | enzyme activity | inhibitor | – | 0.1 µM | inhibition | -2.4% |
| CN(C)CC#Cc1ccc(OCCCc2sc(N3CCc4cccc(C(=O)Nc5nc6ccccc6s5)c4C3)nc2C(=O)O)c(F)c1 | cell-free assay | – | competition with immobilised ligand | 1 µM | remaining binding | 92% |
| Cn1c2c(c3ccc(Cl)c(Cl)c31)C(C#N)C1(CCCC1)NC2=O (stereo not drawn) | thermal stability | – | DSF | 10 µM | ΔTm | 0.3 °C |
| CN(c1ccnc(CNc2nc(Nc3ccc4c(c3)CC(=O)N4)ncc2C(F)(F)F)n1)S(C)(=O)=O | cell-free assay | – | competition with immobilised ligand | 1 µM | remaining binding | 83% |
| Cn1c2c(c3ccccc31)C(C#N)C(C)(C)NC2=O (stereo not drawn) | thermal stability | – | DSF | 10 µM | ΔTm | -0.1 °C |
| Clc1ccc(Nc2nnc(Cc3ccncc3)c3ccccc23)cc1 | cell-free assay | – | – | 0.5 µM | remaining signal | 101% |
